Assay results as given in PMC5018462 (Brain research, 2016).
Read-outs that look alike come from different tables or passages of the source.

Experiments:
[1] = tested on: primary murine microglia; experiment: Microglial uptake by confocal fluorescence microscopy; type: cell-based, murine (C57BL/6); settings: for uptake by primary microglia, unlabeled Aβ42: immunostained with AF488-conjugated secondary antibody
Outline: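 Microglia in glass-bottom dishes in serum- and GM-CSF-free medium at 37 °C. Conditions: 10 µM AF488-Aβ42 over time; various concentrations for 10 min; 5 µM labeled (imaged directly) or unlabeled Aβ42 (Ab9 1:5000, NL493 secondary). Fixed in 3.7% formaldehyde, DAPI, 40X confocal at fixed settings. ImageJ gave background-corrected cell fluorescence, or integrated density per nucleus. Two or three experiments.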

[2] = Solubility during SEC isolation in aCSF; type: physicochemical; settings: SEC isolation on Superdex 75 in aCSF pH 7.8
Outline: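 It stood 30 min–4 h at room temperature and was spun at 18,000g. Supernatant ran on a BSA-coated Superdex 75 column in aCSF at 0.5 mL min−1, A280 monitored, with fractions kept on ice.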

[3] = particularly at physiological pH; ref Jungbauer, et al., 2009; cited from earlier work

AF488-Aβ42 monomers: Aβ42 monomers labeled at primary amines with Alexa Fluor 488 TFP ester, isolated by SEC
uptake by primary microglia, AF488-labeled Aβ42 ([1]; 5 µM, imaged directly): not taken up readily
internalization by microglia (confocal) ([1]; 10 µM, 37 °C, time course, 40X confocal, ImageJ quantitation): Much lower levels
solubility [2]: solubility issues were not encountered

unlabeled Aβ42 protofibrils: Aβ1–42 soluble protofibrils formed in aCSF and isolated by SEC
uptake by primary microglia, unlabeled Aβ42 ([1]; 5 µM): rapid and extensive

AF488-N-terminal-labeled Aβ42: N-terminally AF488-labeled Aβ42 of Jungbauer et al., 2009
solubility [3]: limited solubility

unlabeled Aβ42 monomers: Aβ1–42 monomers isolated by SEC in aCSF
uptake by primary microglia, unlabeled Aβ42 ([1]; 5 µM): not taken up readily
